Data set [1] addresses T1, Gamma-secretase (Homo sapiens) (UniProt Q96BI3+Q9NZ42+Q8WW43+P49768+Q92542+P49810). The data set can be described thus: Inhibition of purified human gamma-secretase expressed in CHO cells assessed as suppression of amyloid beta 40 production at 100 uM using C100-Flag as substrate incubated for 4 hrs by ELISA relative to DMSO control. For orientation: In an ELISA, binding on a coated surface is turned into a signal by an enzyme label.

Data set [2] in a line: Inhibition of human gamma-secretase expressed in CHO cells assessed as effect on Notch1 processing at 100 uM using N100-Flag as substrate incubated for 4 hrs by Western blot analysis relative to DMSO control. The data set is classed as cell-based. The method, boiled down:
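Purified human γ-secretase from CHO cells stably overexpressing all four components; E. coli-expressed purified C100-Flag (APP) or N100-Flag (Notch) substrate; compounds at 100 μM final in 0.2% CHAPSO/HEPES pH 7.0 with 0.08% phosphatidylcholine, 0.02% phosphatidylethanolamine, DMSO <1% final; 37°C, 4 h; stopped with 0.5% SDS; Aβ40 by ELISA or Notch1 processing by Western blot, versus DMSO control.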
For orientation: A western blot detects proteins with antibodies after separation by electrophoresis.

Data set [3] concerns the target Gamma-secretase. The data set can be described thus: Inhibition of gamma-secretase (unknown origin) assessed as suppression of amyloid beta 42 production by cell-based assay. Set-up: species or system Homo sapiens.
Data set [4] has as its target Gamma-secretase. Nature of the data set: Inhibition of human gamma-secretase expressed in CHO cells assessed as suppression of amyloid beta 42 production using C100-Flag as substrate incubated for 4 hrs by ELISA. It is filed as cell-based.
Data set [5] addresses Gamma-secretase. Nature of the data set: Inhibition of human gamma-secretase expressed in CHO cells assessed as suppression of amyloid beta 40 production using C100-Flag as substrate incubated for 4 hrs by ELISA relative to DMSO control. It is filed as cell-based. In outline:
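Enzyme from CHO cells stably overexpressing all four γ-secretase components, purified; C100-Flag substrate expressed in E. coli; reaction in 0.2% CHAPSO/HEPES pH 7.0 containing 0.08% phosphatidylcholine and 0.02% phosphatidylethanolamine, final DMSO <1%; incubated 37°C for 4 h, quenched with SDS (0.5% final); Aβ40 quantified by specific ELISA as percent of DMSO control.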

The nature of data set [6]: Solubility of compound in PBS buffer at pH 7.4. The data set is classed as physicochemical.
Data set [7] can be described thus: Metabolic stability in rat liver microsomes assessed as parent compound remaining after 60 mins. The data set is classed as ADME. To be noted: read-out: Stability.
Data set [8] in a line: Permeability of compound from apical to basolateral side. The data set is classed as ADME. To be noted: not told; read-out: permeability.
The target of data set [9] is T1, Gamma-secretase (Homo sapiens). The data set can be described thus: Inhibition of gamma-secretase (unknown origin) assessed as suppression of amyloid beta 42 production at 100 uM by cell-based assay.
A short description of data set [10]: Metabolic stability in human liver microsomes assessed as parent compound remaining after 60 mins. It is filed as ADME. To be noted: read-out: Stability. A general note: Liver microsomes are a subcellular fraction often used to study metabolism.
Data set [11] can be described thus: Protein binding in human plasma. The data set is classed as ADME, cell-free. To be noted: read-out: PPB (converted).
Data set [12] is described as follows: Lipophilicity, logD of the compound. It is filed as physicochemical. To be noted: octanol/water.
Data set [13] in a line: Inhibition of gamma-secretase (unknown origin) assessed as suppression of Notch1 processing by cell-based assay. To be noted: Homo sapiens.
The target of data set [14] is Gamma-secretase. Nature of the data set: Inhibition of gamma-secretase (unknown origin) assessed as suppression of amyloid beta 40 production by cell-based assay. Also on record: species or system Homo sapiens.

This note sets out measurements from ChEMBL document CHEMBL3792290, “Part 1: Notch-sparing γ-secretase inhibitors: The identification of novel naphthyl and benzofuranyl amide analogs” (Bioorg Med Chem Lett, 2016).

pIC50: −log10 of the molar value. In brackets after ≈: the same amount, converted by molar mass.

For orientation: inhibition means the percentage by which the read-out fell short of the control. On to `CC(C)N(Cc1cccc(C#N)c1)C(=O)c1ccc2ccccc2c1`, for which the inhibition in data set [1] was found to be 31%.

`CC(C)N(Cc1cc(F)cc(F)c1)C(=O)c1ccc2ccccc2c1O`: in [1], the inhibition was 27%.

With `CC(C)N(Cc1ccccc1)C(=O)c1cnc2ccccc2c1`, the “inhibition (INH)” value in data set [2] was “Active”. In [1], the inhibition is 50%.

In general, pIC50 refers to −log10 of the IC50, conventionally taken in molar units. Turning to `O=S(=O)(c1ccc(F)cc1)N(Cc1ccccc1OC1CCOCC1)c1cc(F)ccc1F`, the pIC50 at Gamma-secretase [3] was 6.21; at Gamma-secretase [4], 6.40; on Gamma-secretase [5] it was 6.44.

Broadly, the solubility is the concentration that dissolves in the medium under given conditions. As a reminder, the logD is the decadic logarithm of the distribution of all forms, ionised or not, between an organic phase and buffer at a given pH. Turning to `CC(C)N(Cc1ccccc1)C(=O)c1ccc2ccccc2c1`, in data set [6], the solubility is 63 µM (≈ 19.1 µg/mL). For the same compound, the figures for the remaining at 1 h in data set [7] and in data set [10] were 1% and 28%, respectively. Also, the Papp A→B in data set [8] is 39.6 ×10⁻⁶ cm/s. The inhibition in data set [9] is 81%; in [1], 58%. Further, in data set [11], the fraction unbound is 0.043. Besides, in [12], the logD stood at 4.2. Also, the “inhibition (INH)” value in data set [2] is listed as “Not Active”.

With `CC(C)N(Cc1ccccc1)C(=O)c1ccc(C(C)(C)C)cc1`, in [2], the “inhibition (INH)” value is reported as “Active”. For the same compound, the inhibition in data set [1] is 85%.

As for `CC(C)N(Cc1ccccc1)C(=O)c1cnc2cc(Cl)ccc2c1O`, the “inhibition (INH)” value in data set [2] is “Not Active”. Further, in data set [1], the inhibition was determined as 33%.

For the compound `CC(C)N(Cc1ccccc1)C(=O)c1ccc(-c2ccccc2)cc1`, the inhibition in data set [1] is 27%.

Consider `CC(C)(C)N(Cc1ccccc1)C(=O)c1ccc2ccccc2c1`, for which the “inhibition (INH)” value in [2] is given as “Not Active”. For the same compound, the inhibition in data set [1] turned out to be 52%.

As for `COc1ccc(CN(C(=O)c2ccc3ccccc3c2O)C(C)C)cc1`, at Gamma-secretase [3], the pIC50 was 4.02. In data set [2], the “inhibition (INH)” value is recorded as “Not Active”. For the same compound, the inhibition in data set [1] is 33%.

Turning to `CC(C)N(Cc1ccc(F)c(F)c1)C(=O)c1ccc2ccccc2c1`, in data set [2], the “inhibition (INH)” value is listed as “Not Active”. Further, the inhibition in [1] was found to be 34%.

In the case of `COc1cccc(CN(C(=O)c2ccc3ccccc3c2)C(C)C)c1`, the “inhibition (INH)” value in data set [2] was “Not Active”. In [1], the inhibition turned out to be 19%.

Consider `CN(Cc1ccccc1)C(=O)c1ccc2ccccc2c1`, for which the inhibition in data set [1] is 15%.

With `COc1cccc2cc(C(=O)N(Cc3ccc(Cl)c(Cl)c3)C(C)C)oc12`, the inhibition was 81% in data set [9] and 75% in data set [1]. The “inhibition (INH)” value in [2] was “Not Active”.

With `O=C(c1ccc2ccccc2c1)N(Cc1ccccc1)C1CC1`, the “inhibition (INH)” value in [2] is “Not Active”. Also, in data set [1], the inhibition amounted to 37%.

As to `CC(C)N(Cc1ccc(Cl)c(Cl)c1)C(=O)c1ccc2ccccc2c1`, the pIC50 at Gamma-secretase [3] is 3.87. The “inhibition (INH)” value in [2] is listed as “Not Active”. Further, the inhibition in data set [1] is 58%.

For `CC(C)N(Cc1ccccc1)C(=O)c1ccccc1`, the inhibition in [1] stood at 10%.

On to `CC(C)N(Cc1ccc(N2CCCCC2)cc1)C(=O)c1ccc2ccccc2c1`, for which the “inhibition (INH)” value in data set [2] is listed as “Active”. For the same compound, the inhibition in [1] is 38%.

As to `CC(C)N(Cc1ccccc1)C(=O)c1cn(C)c2ccccc12`, in [1], the inhibition was 0%.

On to `Cc1c(C(=O)N(Cc2ccc(Cl)c(Cl)c2)C(C)C)oc2ccccc12`, for which, in [1], the inhibition is 0%.

With `CCOc1cccc2cc(C(=O)N(Cc3ccc(Cl)c(Cl)c3)C(C)C)oc12`, the “inhibition (INH)” value in data set [2] was “Not Active”. Further, the inhibition in [1] turned out to be 58%.

In the case of `CC(C)N(Cc1cc(F)cc(F)c1)C(=O)c1ccc2ccccc2c1`, in data set [1], the inhibition worked out at 21%.

With `CC(C)N(Cc1ccc(C#N)cc1)C(=O)c1ccc2ccccc2c1`, the inhibition in [1] stood at 31%.

On to `CCC(CC)N(Cc1ccc(C(=O)O)cc1)S(=O)(=O)c1ccc(Cl)cc1`, for which the negative-log IC50 (pIC50) is 5.00 in [13], 6.89 on Gamma-secretase [3] and 6.92 at Gamma-secretase [14].

Consider `CC(C)N(Cc1ccccc1)C(=O)c1cc2ccccc2o1`, for which the “inhibition (INH)” value in [2] is given as “Not Active”. Further, in [1], the inhibition amounted to 40%.

With `O=C(NCc1ccccc1)c1ccc2ccccc2c1`, the inhibition in data set [1] amounted to 0%.

As to `CC(C)N(Cc1ccccc1)C(=O)c1ccc2occc2c1`, the inhibition in [1] is 14%.

Turning to `COC(=O)c1ccc(CN(c2cc(F)ccc2F)S(=O)(=O)c2ccc(F)cc2)cc1`, at Gamma-secretase [5], the pIC50 was 6.24.

On to `CC(C)N(Cc1ccc(Cl)c(Cl)c1)C(=O)c1ccc2ccccc2c1O`, for which the pIC50 at Gamma-secretase [3] is 4.07. Further, in [2], the “inhibition (INH)” value is on record as “Not Active”. Further, the inhibition in data set [1] was 41%.

For the compound `CC(C)N(Cc1ccccc1)C(=O)c1cccc(Oc2ccccc2)c1`, in [2], the “inhibition (INH)” value is listed as “Active”. In addition, the inhibition in data set [1] turned out to be 50%.

In the case of `COc1cccc2cc(C(=O)N(Cc3ccc(Cl)c(F)c3)C(C)C)oc12`, in [2], the “inhibition (INH)” value is on record as “Not Active”. Besides, the inhibition in data set [1] was 23%.

Take `COc1cc(CN(C(=O)c2ccc3ccccc3c2)C(C)C)cc(OC)c1`: the “inhibition (INH)” value in data set [2] is “Not Active”. Further, in data set [1], the inhibition is 35%.

As to `CC(C)N(Cc1ccccc1)C(=O)c1ccc2ccccc2c1O`, at Gamma-secretase [3], the pIC50 was 4.02. Moreover, the “inhibition (INH)” value in data set [2] is recorded as “Not Active”. For the same compound, in [1], the inhibition was 67%.

With `CC(C)N(Cc1ccc(F)c(F)c1)C(=O)c1ccc2ccccc2c1O`, the “inhibition (INH)” value in [2] is on record as “Not Active”. Also, the inhibition in data set [1] was 49%.

Regarding `COc1cccc2cc(C(=O)N(Cc3ccc(F)c(Cl)c3)C(C)C)oc12`, the “inhibition (INH)” value in data set [2] is “Not Active”. For the same compound, in [1], the inhibition was 49%.

Regarding `COc1ccc(CN(C(=O)c2ccc3ccccc3c2)C(C)C)cc1`, the “inhibition (INH)” value in data set [2] is given as “Active”. For the same compound, in data set [1], the inhibition was determined as 47%.

Turning to `CC(C)N(Cc1ccc(Cl)c(Cl)c1)C(=O)c1cc2ccccc2o1`, in data set [2], the “inhibition (INH)” value was “Not Active”. For the same compound, the inhibition in data set [1] worked out at 51%.
